Experimental data taken from ChEMBL document CHEMBL4130629 (J Med Chem, 2018).

Assays:
[1] = Half life in Sprague-Dawley rat at 1 mg/kg, iv; format: ADME, organism-based; conditions: in vivo
[2] = Volume of distribution at steady state in Sprague-Dawley rat at 1 mg/kg, iv; format: ADME, organism-based; conditions: in vivo, read-out: Vdss
In short: (§1)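 Male Sprague-Dawley rats (300−350 g) with jugular vein and/or bile duct cannulas, n = 3 per route; dosed as a solution in PEG-400/ethanol (90/10). The iv dose was 1 mg/kg given as a 0.5 min bolus, with jugular blood sampled from 2 to 1440 min. The po dose was 5 mg/kg after an overnight fast, sampled from 15 to 1440 min. Plasma was taken from EDTA blood.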

[3] = AUC in Sprague-Dawley rat at 5 mg/kg, po after 24 hrs; format: ADME, organism-based; set-up: time < 24 hr, dose 5 mg/kg, route oral; conditions: in vivo; in short: as §1
MT2 = test: Cytotoxicity against human MT2 cells assessed as decrease in cell viability after 3 days […]; format: functional; conditions: MT2, 72 h
[4] = Metabolic stability in rat liver microsomes assessed as parent compound remaining after 10 mins; format: ADME, microsome; conditions: read-out: Stability
In short: (§2)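 Compound at 3 μM was incubated with human or rat liver microsomes, and the percentage of parent compound remaining was measured after 10 min.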

[5] = Oral bioavailability in Sprague-Dawley rat at 5 mg/kg; format: ADME, organism-based; conditions: in vivo; in short: as §1
[6] = Permeability in human Caco2 cells; format: ADME, cell-based; conditions: Caco-2, read-out: permeability
[7] = Metabolic stability in human liver microsomes assessed as parent compound remaining after 10 mins; format: ADME, microsome; conditions: read-out: Stability; in short: as §2
[8] = system: Human immunodeficiency virus 1; test: Antiviral activity against ENV pseudotyped CCR5-tropic HIV1 […] infected in human HeLa67 cells after 3 days by luciferase reporter gene assay; format: functional, organism-based; conditions: Human immunodeficiency virus 1, HeLa67, 72 h
In short: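 Single-cycle infection with env-deleted, luciferase-reporter HIV-1 pseudotyped with the JRFL (CCR5) envelope, supplied by transfection; viral titers normalized by luminescence without compound. HeLa 67 cells were infected in the presence of compounds given as 3-fold serial dilutions made from 30 mM DMSO stocks.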

[9] = Clearance in Sprague-Dawley rat at 1 mg/kg, iv; format: ADME, organism-based; conditions: in vivo
[10] = Half life in human liver microsomes; format: ADME, microsome

Q: With `CCc1ncn(-c2ncc(OC)c3c(C(=O)C(=O)N4CCN(C(=O)c5ccccc5)[C@H](C)C4)c[nH]c23)n1` as the molecule, how does the half-life [1] read?
A: Its half-life is 3 h.

Q: And the Vd [2]?
A: Its Vd is 0.2 L/kg.

Q: What about the AUC at 24 h [3] of the same molecule?
A: Its AUC at 24 h is 82 µM·h.

Q: What about the CC50 (MT2) of the same molecule?
A: The CC50 was 281000 nM.

Q: What about the remaining at 10 min [4] of the same molecule?
A: The remaining at 10 min was 90%.

Q: And the bioavailability [5]?
A: Its bioavailability is 88.4%.

Q: What about the Papp [6] of the same molecule?
A: Its Papp is 31.5 ×10⁻⁶ cm/s.

Q: And the remaining at 10 min [7]?
A: The remaining at 10 min was 84%.

Q: What about the EC50 [8] of the same molecule?
A: The EC50 was 0.08 nM.

Q: With `CCc1ncn(-c2ncc(OC)c3c(C(=O)C(=O)N4CCN(C(=O)c5ccccc5)CC4)c[nH]c23)n1` as the molecule, how does the half-life [1] read?
A: Its half-life is 3.3 h.

Q: And the Vd [2]?
A: Its Vd is 0.12 L/kg.

Q: And the AUC at 24 h [3]?
A: The AUC at 24 h was 254 µM·h.

Q: And the CC50 (MT2)?
A: The CC50 was 90000 nM.

Q: And the remaining at 10 min [4]?
A: Its remaining at 10 min is 94%.

Q: And the bioavailability [5]?
A: Its bioavailability is 86%.

Q: What about the Papp [6] of the same molecule?
A: Its Papp is 26.1 ×10⁻⁶ cm/s.

Q: What about the clearance [9] of the same molecule?
A: Its clearance is 0.7 mL/min/kg.

Q: What about the remaining at 10 min [7] of the same molecule?
A: The remaining at 10 min was 100%.

Q: And the EC50 [8]?
A: Its EC50 is 0.05 nM.

Q: Which half-life [1] does the source give for `COc1cnc(-n2ccc(N)n2)c2[nH]cc(C(=O)C(=O)N3CCN(C(=O)c4ccccc4)CC3)c12` here?
A: Its half-life is 0.5 h.

Q: And the Vd [2]?
A: Its Vd is 0.4 L/kg.

Q: And the AUC at 24 h [3]?
A: The AUC at 24 h was 0.03 µM·h.

Q: What about the CC50 (MT2) of the same molecule?
A: The CC50 was over 150000 nM.

Q: What about the remaining at 10 min [4] of the same molecule?
A: Its remaining at 10 min is 99%.

Q: And the bioavailability [5]?
A: The bioavailability was 0.8%.

Q: And the Papp [6]?
A: The Papp was under 1.5 ×10⁻⁶ cm/s.

Q: And the clearance [9]?
A: The clearance was 57 mL/min/kg.

Q: What about the remaining at 10 min [7] of the same molecule?
A: Its remaining at 10 min is 98%.

Q: What about the EC50 [8] of the same molecule?
A: The EC50 was 0.04 nM.

Q: Which results are given for `COc1cnc(-c2cnccn2)c2[nH]cc(C(=O)C(=O)N3CCN(C(=O)c4ccccn4)CC3)c12`?
A: half-life [1]: 4 h; Vd [2]: 1.9 L/kg; AUC at 24 h [3]: 14.6 µM·h; CC50 (MT2): > 300000 nM; remaining at 10 min [4]: 27%; bioavailability [5]: 85%; half-life [10]: > 1.67 h; remaining at 10 min [7]: 100%; EC50 [8]: 0.11 nM

Q: Which results are given for `COc1cnc(-n2ccc(CO)n2)c2[nH]cc(C(=O)C(=O)N3CCN(C(=O)c4ccccc4)[C@H](C)C3)c12`?
A: half-life [1]: 2.9 h; Vd [2]: 1.1 L/kg; AUC at 24 h [3]: 1.99 µM·h; CC50 (MT2): > 300000 nM; remaining at 10 min [4]: 90%; bioavailability [5]: 19%; remaining at 10 min [7]: 81%; EC50 [8]: 0.14 nM

Q: With `COc1cnc(-n2ccnn2)c2[nH]cc(C(=O)C(=O)N3CCN(C(=O)c4ccccc4)CC3)c12` as the molecule, how does the half-life [1] read?
A: Its half-life is 1.6 h.

Q: What about the Vd [2] of the same molecule?
A: The Vd was 0.23 L/kg.

Q: What about the AUC at 24 h [3] of the same molecule?
A: The AUC at 24 h was 43.5 µM·h.

Q: And the CC50 (MT2)?
A: Its CC50 is 225000 nM.

Q: And the remaining at 10 min [4]?
A: The remaining at 10 min was 82%.

Q: What about the bioavailability [5] of the same molecule?
A: Its bioavailability is 59%.

Q: And the Papp [6]?
A: The Papp was 7.8 ×10⁻⁶ cm/s.

Q: What about the remaining at 10 min [7] of the same molecule?
A: The remaining at 10 min was 83%.

Q: What about the EC50 [8] of the same molecule?
A: Its EC50 is 0.07 nM.

Q: Which half-life [1] does the source give for `COc1cnc(-n2cnc(C)n2)c2[nH]cc(C(=O)C(=O)N3CCN(C(=O)c4ccccc4)[C@H](C)C3)c12` here?
A: The half-life was 3 h.

Q: What about the Vd [2] of the same molecule?
A: Its Vd is 0.34 L/kg.

Q: And the AUC at 24 h [3]?
A: The AUC at 24 h was 88 µM·h.

Q: What about the CC50 (MT2) of the same molecule?
A: The CC50 was over 300000 nM.

Q: And the remaining at 10 min [4]?
A: The remaining at 10 min was 98%.

Q: What about the bioavailability [5] of the same molecule?
A: Its bioavailability is 104%.

Q: And the Papp [6]?
A: The Papp was 12.8 ×10⁻⁶ cm/s.

Q: And the remaining at 10 min [7]?
A: Its remaining at 10 min is 94%.

Q: And the EC50 [8]?
A: Its EC50 is 0.18 nM.

Q: With `COc1cnc(-n2ccnn2)c2[nH]cc(C(=O)C(=O)N3CCN(C(=O)c4ccccc4)[C@H](C)C3)c12` as the molecule, how does the half-life [1] read?
A: The half-life was 0.7 h.

Q: And the Vd [2]?
A: The Vd was 0.49 L/kg.

Q: And the AUC at 24 h [3]?
A: The AUC at 24 h was 8.6 µM·h.

Q: What about the CC50 (MT2) of the same molecule?
A: The CC50 was over 150000 nM.

Q: What about the remaining at 10 min [4] of the same molecule?
A: Its remaining at 10 min is 78%.

Q: And the bioavailability [5]?
A: Its bioavailability is 59%.

Q: What about the Papp [6] of the same molecule?
A: Its Papp is 14.3 ×10⁻⁶ cm/s.

Q: And the clearance [9]?
A: Its clearance is 12 mL/min/kg.

Q: And the remaining at 10 min [7]?
A: The remaining at 10 min was 83%.

Q: And the EC50 [8]?
A: The EC50 was 0.08 nM.

Q: With `COc1cnc(-n2ncnc2C)c2[nH]cc(C(=O)C(=O)N3CCN(C(=O)c4ccccc4)CC3)c12` as the molecule, how does the CC50 (MT2) read?
A: The CC50 was over 300000 nM.

Q: What about the remaining at 10 min [4] of the same molecule?
A: The remaining at 10 min was 95%.

Q: And the Papp [6]?
A: The Papp was 9.6 ×10⁻⁶ cm/s.

Q: What about the remaining at 10 min [7] of the same molecule?
A: Its remaining at 10 min is 99%.

Q: And the EC50 [8]?
A: The EC50 was 4.07 nM.

Q: What does the source list for `COc1cnc(-n2ccc(CN(C)C)n2)c2[nH]cc(C(=O)C(=O)N3CCN(C(=O)c4ccccc4)CC3)c12`?
A: CC50 (MT2): > 150000 nM; remaining at 10 min [4]: 100%; Papp [6]: 1.5 to 4.1 ×10⁻⁶ cm/s; remaining at 10 min [7]: 100%; EC50 [8]: 0.27 nM

Q: For `COc1cnc(-n2cc(C)nn2)c2[nH]cc(C(=O)C(=O)N3CCN(C(=O)c4ccccc4)CC3)c12`, which CC50 (MT2) is on record?
A: Its CC50 is over 300000 nM.

Q: What about the remaining at 10 min [4] of the same molecule?
A: The remaining at 10 min was 84%.

Q: What about the Papp [6] of the same molecule?
A: The Papp was 16.6 ×10⁻⁶ cm/s.

Q: And the remaining at 10 min [7]?
A: Its remaining at 10 min is 94%.

Q: And the EC50 [8]?
A: The EC50 was 0.06 nM.

Q: Which results are given for `COc1cnc(-n2nccc2C)c2[nH]cc(C(=O)C(=O)N3CCN(C(=O)c4ccccc4)CC3)c12`?
A: CC50 (MT2): > 300000 nM; remaining at 10 min [4]: 100%; Papp [6]: 21.6 ×10⁻⁶ cm/s; remaining at 10 min [7]: 94%; EC50 [8]: 1.43 nM
